Screening results from PubChem BioAssay.
Only some compounds are listed: those with a hit (about 2.6% of all), similar ones and a draw of the others.
VLA-4 inh: inhibition in human VLA-4 binding assay, primary screen, VLA-4 allosteric modulator project, MLPCN library, flow cytometry, VLA-4 expressing cells; Integrin alpha-4 (Homo sapiens), P13612; ligand binding flow cytometry; inhibition, % (about 7 µM as worked out from the volumes in the protocol); 330,000 compounds, 0.2% hits; AID 2557, 2010; in the data active = inhibition above about 50%
Rce1 inh: yeast Rce1p protease inhibitors, primary screen, biochemical, fluorescence, cell-free homogeneous; yeast membranes, quenched prenylated peptide cleavage fluorescence; 290,000 compounds, 0.27% hits; CAAX prenyl protease 2 (Saccharomyces cerevisiae (strain ATCC 204508 / S288c)), Q03530; AID 2563, 2010; calls only;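 active = fall in fluorescence gain of 50% or more versus controls, with final raw signal at or below 3038400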;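 note: plate controls were neutral control wells for no effect and wells lacking membranes for full effect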
Target sequence (Q03530 whole entry, looked up): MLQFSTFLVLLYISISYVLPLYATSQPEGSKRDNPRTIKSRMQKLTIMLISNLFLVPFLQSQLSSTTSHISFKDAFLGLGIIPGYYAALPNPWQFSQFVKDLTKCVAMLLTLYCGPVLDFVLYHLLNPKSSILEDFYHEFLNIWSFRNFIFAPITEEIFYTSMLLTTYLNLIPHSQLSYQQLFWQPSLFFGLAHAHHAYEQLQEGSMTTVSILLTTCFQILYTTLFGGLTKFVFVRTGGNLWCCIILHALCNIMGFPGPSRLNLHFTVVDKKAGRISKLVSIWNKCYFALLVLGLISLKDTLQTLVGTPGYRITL
Platelet DG rel: inhibitors of platelet dense granule secretion, primary screen, cell-based, MLPCN, human platelets; inhibition, %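 (compounds screened at 7.5 µM in platelet-rich plasma)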; human platelet-rich plasma, SFLLRN dense granule ATP release, luminescence; 300,000 compounds, 0.22% hits;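 active = mean replicate score, as percent of positive control, at or above 50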
TAAR1 antagonist: human TAAR1 antagonists, primary screen, Fluo-8 calcium fluorescence, CHO RD-HGA16 cells; Trace amine-associated receptor 1 (Homo sapiens), Q96RJ0; antagonist; inhibition, % at 3 µM; 360,000 compounds, 1.5% hits; AID 624466, 2012;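 active = inhibition above a per-plate cutoff, the mean inhibition of test compounds on that plate plus 3 SD, cut at about 49% in these data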;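 note: 0% = DMSO plus EC80 beta-PEA response and 100% = DMSO alone without agonist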
Target sequence (Q96RJ0 whole entry, looked up): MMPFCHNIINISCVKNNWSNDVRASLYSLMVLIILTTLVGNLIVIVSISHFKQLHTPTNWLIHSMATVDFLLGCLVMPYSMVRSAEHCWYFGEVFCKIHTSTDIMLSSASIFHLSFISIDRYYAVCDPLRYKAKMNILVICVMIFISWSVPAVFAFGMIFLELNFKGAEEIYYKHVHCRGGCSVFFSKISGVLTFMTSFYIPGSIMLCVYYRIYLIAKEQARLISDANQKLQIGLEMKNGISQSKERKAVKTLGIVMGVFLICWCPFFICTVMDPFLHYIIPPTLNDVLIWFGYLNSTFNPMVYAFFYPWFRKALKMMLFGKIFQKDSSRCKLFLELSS
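Test system – hTAAR1-expressing CHO RD-HGA16 cells, Gα16-coupled · Also added – β-PEA at EC80 concentration, post-compound challenge · Compound – 3 µM, single point · Incubation – dye loading 75 min at 37 °C, then 30 min room temperature · Measured by – Fluo-8 intracellular calcium dye fluorescence, real-time kinetic reads · Benchmarks – vehicle and agonist controls · Replicates – singlicate, one well per test compound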
TAAR1 ag: human TAAR1 agonists, primary screen, Fluo-8 calcium fluorescence, CHO RD-HGA16 cells; 360,000 compounds, 0.99% hits; AID 624467, 2012; activation, % at 3 µM; vehicle wells 0%, saturating PEA agonist 100%; Trace amine-associated receptor 1 (Homo sapiens), Q96RJ0;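 active = activation above the mean activation of all test compounds in the run plus 3 SD, cut at about 38% in these data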
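Test system: RD-HGA16 (CHO) cells co-expressing Gα16 and hTAAR1 / Benchmarks: DMSO vehicle as 0%, PEA at EC100 as 100% / Repeats: no replicates (n 1) / Measure: % activation from peak over basal fluorescence ratio, DMSO-to-PEA scaled / Timing: 17-24 h plating, Fluo-8 75 min 37 °C, 30 min RT / Technique: kinetic Fluo-8 calcium fluorescence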
TAAR1 ag conf: human TAAR1 agonists, retest of hits, confirmation, Fluo-8 calcium fluorescence, CHO RD-HGA16 cells. 2,400 compounds, 82% hits. scaled: DMSO 0%, maximal phenethylamine 100%. shares compounds with TAAR1 ag. activation, % at 3 µM. AID 651783, 2012;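 active = activation above a cutoff set at the run's mean compound activation plus 3 SD, cut at about 39% in these data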
Ga16 nonsel ag: nonselective calcium mobilization agonists, CHO-Ga16 cells, counter-screen for hTAAR1 agonist project, cell-based, fluorescence, CHO-Ga16 parental line. shares compounds with TAAR1 ag. Fluo-8 calcium fluorescence; normalized to maximal ATP response, DMSO zero. activation, % at 3 µM. 2,400 compounds, 50% hits. AID 651787, 2012;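 active = activation above the run cutoff, the mean activation over all tested wells plus 3 SD, cut at about 12% in these data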;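 note: 0% = DMSO wells and 100% = maximal ATP response on the peak over basal ratio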
TAAR1 desens: TAAR1 desensitization by agonist hits, confirmation, counter-screen for TAAR1 agonist project, cell-based, fluorescence, tachyphylaxis | shares compounds with TAAR1 ag | CHO RD-HGA16 hTAAR1, Fluo-8 calcium, beta-PEA response inhibition | inhibition, % at 3 µM | 2,400 compounds, 46% hits;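 active = inhibition above the run cutoff, the mean inhibition of all test compounds plus 3 SD, cut at about 49% in these data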;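 note: beta-PEA stimulus applied at its EC80; loss of beta-PEA calcium signal after compound pretreatment read as receptor desensitization; 0% = DMSO with beta-PEA at EC80 and 100% = DMSO alone without agonist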
Ga16 antag count: inhibition of ATP-evoked calcium response in CHO-Ga16 cells, counter-screen for TAAR1 agonist project, cell-based, fluorescence. CHO-Ga16 ATP-induced calcium, Fluo-8 fluorescence. 2,400 compounds, 39% hits. shares compounds with TAAR1 ag. inhibition, % at 3 µM;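 active = inhibition above the plate's mean compound inhibition plus 3 SD, computed per plate, cut at about 22% in these data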;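 note: 0% = EC80 ATP with DMSO and 100% = DMSO wells without ATP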
An asterisk follows results filed as active.

COC(=O)C1=NN(C(=O)c2cccc(Br)c2)C(O)(c2ccc(Cl)cc2)C1 (stereo not drawn) was read as VLA-4 inh -61.8, Rce1 inh inactive, Platelet DG rel 7.5, TAAR1 antagonist 70.6*, TAAR1 ag 93.2*, TAAR1 ag conf 95.2*, Ga16 nonsel ag 66.9*, TAAR1 desens 75.7* and Ga16 antag count 61.5*.
`C=CCNCCCCOc1ccc(OCc2ccccc2)cc1` gave VLA-4 inh -2.7, Rce1 inh inactive, Platelet DG rel 3.3, TAAR1 antagonist 21.8, TAAR1 ag 53.4*, TAAR1 ag conf 70.1*, Ga16 nonsel ag 14.9*, TAAR1 desens 37.3 and Ga16 antag count 16.6.
Screening COC(=O)c1[nH]c2c(c1C(=O)OC)CCc1ccccc1-2 returned VLA-4 inh 0.2, Rce1 inh inactive, Platelet DG rel -1.8, TAAR1 antagonist 1.0 and TAAR1 ag 26.1.
NS(=O)(=O)c1cccc(NC(=O)c2cc(=O)c3ccccc3o2)c1 was read as VLA-4 inh -5.3, Rce1 inh inactive, Platelet DG rel -3.1, TAAR1 antagonist -28.7 and TAAR1 ag 2.5.
`COc1ccc(CN2CCC[C@]3(N[C@H](c4ccc(OC)cc4)[C@@H]4C(=O)N(C)C(=O)[C@@H]43)C2=O)cc1` gave TAAR1 antagonist -22.8 and TAAR1 ag 0.3.
For O=C(c1ccc(Cl)c([N+](=O)[O-])c1)N1CCN(c2ccccn2)CC1 the results were VLA-4 inh 6.4, Rce1 inh inactive, Platelet DG rel -1.6, TAAR1 antagonist 5.8 and TAAR1 ag 0.6.
Screening CNc1cncc(-c2ccc(CN3CCOCC3)cc2)n1 returned TAAR1 antagonist -24.2 and TAAR1 ag 1.4.
Screening N=C1/C(=C\c2coc3ccccc3c2=O)C(=O)N=C2SC(c3ccncc3)=NN12 returned VLA-4 inh -3.2, Rce1 inh inactive, Platelet DG rel 6.1, TAAR1 antagonist 104.2*, TAAR1 ag 174.5*, TAAR1 ag conf 80.8*, Ga16 nonsel ag 87.0*, TAAR1 desens 87.9* and Ga16 antag count 77.7*.
For COc1cc(OC)c2c(-c3ccccc3)cc(=O)oc2c1C(CCN1CCCCC1)c1ccc2c(c1)OCO2 (stereo not drawn) the results were Rce1 inh inactive, Platelet DG rel 2.2, TAAR1 antagonist 13.5, TAAR1 ag 43.3*, TAAR1 ag conf 44.6*, Ga16 nonsel ag 11.8*, TAAR1 desens 19.9 and Ga16 antag count 15.8.
Screening COc1cc(C=NN=c2sc3ccccc3n2C)ccc1OCCO returned TAAR1 antagonist 8.6 and TAAR1 ag 7.5.
Screening Cc1ccc(CNC(=O)c2cccnc2Sc2cccc(Cl)c2)cc1 returned VLA-4 inh -9.8, Rce1 inh inactive, TAAR1 antagonist 30.1, TAAR1 ag 73.0*, TAAR1 ag conf 82.4*, Ga16 nonsel ag 39.8*, TAAR1 desens 47.2 and Ga16 antag count 34.6*.
For CN(c1ccccc1)S(=O)(=O)c1cccc(NC(=O)c2ccncc2)c1 the results were VLA-4 inh -6.6, Rce1 inh inactive, Platelet DG rel 5.5, TAAR1 antagonist 15.8 and TAAR1 ag 5.0.
For O=C(NCCC1=CCCCC1)c1coc(=O)c(Br)c1 the results were VLA-4 inh 15.2, Rce1 inh inactive, Platelet DG rel 5.1, TAAR1 antagonist 14.4, TAAR1 ag 62.0*, TAAR1 ag conf 48.3*, Ga16 nonsel ag 1.2, TAAR1 desens 1.6 and Ga16 antag count -0.7.
`CCOc1ccc(NS(=O)(=O)c2ccc(C(=O)NCC(c3ccco3)N(C)C)cc2)cc1` (stereo not drawn) gave VLA-4 inh -1.4, Rce1 inh inactive, Platelet DG rel 1.2, TAAR1 antagonist 30.8, TAAR1 ag 89.3*, TAAR1 ag conf 79.9*, Ga16 nonsel ag 50.0*, TAAR1 desens 46.6 and Ga16 antag count 38.8*.
OC(c1cccnc1)c1nc(-c2cccc(F)c2)cs1 (stereo not drawn) was read as TAAR1 antagonist -0.9 and TAAR1 ag 1.5.
Screening NC(=O)COC(=O)c1ccccc1Nc1ccc(SC(F)F)cc1 returned VLA-4 inh 6.1, Rce1 inh inactive, Platelet DG rel -29.2, TAAR1 antagonist 38.3, TAAR1 ag 43.2*, TAAR1 ag conf 6.0, Ga16 nonsel ag 9.4, TAAR1 desens 16.1 and Ga16 antag count 16.2.
Screening CC(=O)Nc1ccc(NC(=O)Nc2ccccc2)cc1 returned VLA-4 inh 1.7, Rce1 inh inactive, Platelet DG rel 13.7, Ga16 nonsel ag 6.2 and Ga16 antag count 13.3.
Screening O=C(c1ccccc1Cc1ccccc1)N1CCN(S(=O)(=O)c2ccccc2Br)CC1 returned VLA-4 inh 12.1, Rce1 inh inactive, Platelet DG rel 11.3, TAAR1 antagonist 17.4 and TAAR1 ag 2.7.
O=C(CSCC(=O)NN=Cc1ccccc1O)NN=Cc1ccccc1O was read as TAAR1 antagonist 2.4 and TAAR1 ag 29.8.
CN(CCC#N)S(=O)(=O)c1ccc2[nH]cc(C(=O)NCCc3ccccc3)c(=O)c2c1 was read as VLA-4 inh 11.5, Rce1 inh inactive, Platelet DG rel -1.6, TAAR1 antagonist 11.9, TAAR1 ag 53.8*, TAAR1 ag conf 73.4*, Ga16 nonsel ag 0.2, TAAR1 desens 20.1 and Ga16 antag count 6.1.
For O=C(NCCc1ccccc1)/C(=C\c1ccc([N+](=O)[O-])cc1)NC(=O)c1ccc(Br)cc1 the results were VLA-4 inh 13.5, Rce1 inh inactive, Platelet DG rel -1.4, TAAR1 antagonist -14.5, TAAR1 ag 55.7*, TAAR1 ag conf 36.4, Ga16 nonsel ag 0.4, TAAR1 desens -3.1 and Ga16 antag count 8.9.
`CC(C)[C@H](NC(=O)c1c(F)cccc1F)C(=O)Nc1cccc(Br)c1` gave VLA-4 inh 7.8, Rce1 inh inactive, Platelet DG rel 24.4, TAAR1 antagonist -3.3 and TAAR1 ag 0.9.
